Holding throughout (type): functional
The test system of one test is PSN1. Briefly: Cytotoxicity against human PSN1 cells assessed as inhibition of cell growth. A digest of the protocol:
(§1)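 Human tumour lines were used: A-549 lung carcinoma, MDA-MB-231 breast adenocarcinoma, HT-29 colorectal carcinoma and PSN1 pancreatic adenocarcinoma. The compounds were tested across doses. GI50, the concentration giving 50% growth inhibition, was derived from dose-response data by a literature procedure. Survival was estimated with the National Cancer Institute algorithm, and three dose-response parameters were calculated.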

In another test the test system is HT-29. Briefly: Cytotoxicity against human HT-29 cells assessed as inhibition of cell growth. A digest of the protocol:
as §1

Another test deals with MDA-MB-231. Put plainly: Cytotoxicity against human MDA-MB-231 cells assessed as inhibition of cell growth. The gist of the method: as §1
For a further test, the system named is A549. Put plainly: Cytotoxicity against human A549 cells assessed as inhibition of cell growth. The gist of the method: as §1

For the compound `C/C=C/CCC(=O)C[C@@H](O)CCO[C@]1(CC/C=C/C)C[C@@H](O)CCO1`, the GI50 in the test on PSN1, with HT-29, in the test on MDA-MB-231 and with A549 was 28 µM throughout.
As for `C/C=C/C=C/C(=O)C[C@H](CCO)OC`, the GI50 stood at 50 µM in the test on PSN1, 49 µM in the test on HT-29, 30 µM in the test with MDA-MB-231 and 50 µM in the test with A549.
Take `C/C=C/CCC(=O)C[C@@H](O)CCO`: the GI50 with PSN1, in the test on HT-29, in the test with MDA-MB-231 and in the test with A549 was 54 µM each time.
As to `C/C=C/C=C/C(=O)CC(CCO)OCC[C@H](O)CC(=O)/C=C/C=C/C` (some centres undefined), the GI50 in the test on PSN1, in the test with HT-29, with MDA-MB-231 and with A549 was 29 µM in each case.
For the compound `C/C=C/C=C/C(=O)CC(CCO)OCC[C@H](O)CC(=O)CC/C=C/C` (some centres undefined), the GI50 in the test on PSN1, in the test with HT-29, with MDA-MB-231 and in the test with A549 was 28 µM each time.
On to `C/C=C/C=C/C(=O)C[C@@H](O)CCO`, for which the 50% growth inhibitory concentration (GI50) with PSN1, in the test on HT-29, with MDA-MB-231 and in the test with A549 was 54 µM each time.

The GI50 is the concentration that inhibits growth by half.

Values taken from ChEMBL document CHEMBL4043069, “Streptenols F-I Isolated from the Marine-Derived Streptomyces misionensis BAT-10-03-023” (2017).
